Calls of active or inactive are those of the source. No cut-off for these calls is given here.
Tests used:
[1] = test system: DU-145; test: Cytotoxicity against human DU145 cells assessed as reduction in cell viability after 48 hrs by MTS assay; format: functional, cell-based; settings: DU-145, 48 h
Summary of the method: (§1)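 Cells kept in RPMI-1640 with 10% fetal calf serum, 37 °C, 5% CO2. Seeded, after 24 h treated with 0.0001, 0.001, 0.01, 0.1, 1 and 10 μM compound (DMSO stocks freshly diluted in medium) for 48 h. MTS added 4 h, absorbance 490 nm; IC50 from curves of % viability inhibition versus DMSO-treated cells against log concentration.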

[2] = test system: Quadruplex DNA; test: Stabilization of 5'-FAM/3'-TAMRA labelled AR1 G-quadruplex oligonucleotide (unknown origin) assessed as change in melting temperature t1/2 at 1 uM after 16 hrs in presence of 100 mM K+ by FRET assay; format: nucleic-acid assay
Summary of the method: (§2)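 FRET melting: FAM/TAMRA dual-labelled oligos (0.25 μM) folded in 10 mM lithium cacodylate pH 7.4 with 100 mM KCl (95 °C 5 min, cooled 4 h); ligand added at 1 μM final, 16 h room temperature. FAM emission followed 30−95 °C at 1 °C/min; curves normalized 0 to 1, T1/2 at 0.5 fraction.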

[3] = test system: PC-3; test: Cytotoxicity against human PC3 cells assessed as reduction in cell viability after 48 hrs by MTS assay; format: functional, cell-based; settings: PC-3, 48 h; summary of the method: as §1
[4] = test system: LNCaP; test: Cytotoxicity against human LNCAP cells expressing androgen receptor T877A point mutant assessed as reduction in cell viability after 48 hrs by MTS assay; format: functional, cell-based; summary of the method: as §1
[5] = test system: PNT1A; test: Cytotoxicity against human PNT1A cells assessed as reduction in cell viability after 48 hrs by MTS assay; format: cell-based; summary of the method: as §1
[6] = test system: Quadruplex DNA; test: Binding affinity to 5'-Biotinylated-AR1 G-quadruplex oligonucleotide (unknown origin) by SPR analysis relative to control; format: nucleic-acid assay
[7] = test system: CWR22R; test: Cytotoxicity against human 22Rv1 cells expressing full length androgen receptor H875Y point mutant assessed as reduction in cell viability after 48 hrs by MTS assay; format: functional, cell-based; settings: 22Rv1, 48 h; summary of the method: as §1
[8] = molecular target: Quadruplex DNA; test: Binding affinity to 5'-Biotinylated-AR1 G-quadruplex oligonucleotide (unknown origin) by SPR analysis; format: nucleic-acid assay
Summary of the method: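 SPR on streptavidin chip; 5′-biotinylated oligo folded by heating 95 °C 5 min in 10 mM lithium cacodylate, 150 mM KCl, then immobilized at 30 nM to about 600 RU; empty reference cell. Compound 0.7−400 nM in HEPES-KCl (pH 7.4, 0.15 M KCl, 3 mM EDTA) at 40 °C, 40 μL/min, 260 s contact, 600 s dissociation; glycine pH 2.0 regeneration; steady-state affinity fit; at least two independent runs.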

[9] = test system: Quadruplex DNA; test: Stabilization of 5'-FAM/3'-TAMRA labelled AR3 G-quadruplex oligonucleotide (unknown origin) assessed as change in melting temperature t1/2 at 1 uM after 16 hrs in presence of 100 mM K+ by FRET assay; format: nucleic-acid assay; summary of the method: as §2
[10] = Stabilization of 5'-FAM/3'-TAMRA labelled CTATAGCGCGCTATAG dsDNA (unknown origin) assessed as change in melting temperature t1/2 at 1 uM after 16 hrs in presence of 100 mM K+ by FRET assay; summary of the method: as §2
[11] = test system: Quadruplex DNA; test: Stabilization of AR G-quadruplex oligonucleotide in human LNCAP cells assessed as reduction in PSA protein level by immunoblotting assay; format: cell-based
Summary of the method: (§3)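 Lysate proteins immunoblotted. Vinculin or β-actin used as loading control, peroxidase-linked secondary antibodies, ECL chemiluminescent detection, autoradiography, densitometric scan. Untreated cells received DMSO.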

[12] = test system: Quadruplex DNA; test: Stabilization of AR G-quadruplex oligonucleotide in human LNCAP cells assessed as reduction in AR mRNA expression at IC50 by RT-PCR analysis; format: cell-based; settings: TDE = time-dependent effect
Summary of the method: (§4)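 Cells grown in RPMI-1640 with 10% fetal calf serum, 37 °C, 5% CO2, treated at an equitoxic concentration. Transcripts quantified by TaqMan real-time RT-PCR, normalized to RNaseP, expressed as relative quantity versus untreated cells (calibrator) by the 2−ΔΔCt method.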

[13] = test system: Quadruplex DNA; test: Stabilization of AR G-quadruplex oligonucleotide in human 22Rv1 cells assessed as reduction in AR-Vs protein level by immunoblotting assay; format: cell-based
[14] = test system: Quadruplex DNA; test: Stabilization of AR G-quadruplex oligonucleotide in human LNCAP cells assessed as reduction in AR-FL protein level by immunoblotting assay; format: cell-based; summary of the method: as §3
[15] = test system: Quadruplex DNA; test: Stabilization of AR G-quadruplex oligonucleotide in human LNCAP cells assessed as reduction in basal AR mRNA expression at IC50 after 6 to 72 hrs by RT-PCR analysis; format: cell-based; summary of the method: as §4
[16] = test system: Quadruplex DNA; test: Stabilization of AR G-quadruplex oligonucleotide in human 22Rv1 cells assessed as reduction in basal AR mRNA expression at IC50 after 6 to 72 hrs by RT-PCR analysis; format: cell-based
Summary of the method: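 Transcripts quantified by TaqMan real-time PCR with RNaseP as normalizer; relative quantity versus untreated cells by the 2−ΔΔCt method. Panel genes measured with a 92-gene cancer-mechanism TaqMan array.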

[17] = test system: Quadruplex DNA; test: Stabilization of AR G-quadruplex oligonucleotide in human 22Rv1 cells assessed as reduction in AR mRNA expression at IC50 by RT-PCR analysis; format: cell-based; settings: TDE = time-dependent effect
[18] = test system: Quadruplex DNA; test: Stabilization of AR G-quadruplex oligonucleotide in human 22Rv1 cells assessed as reduction in AR-FL protein level by immunoblotting assay; format: cell-based
[19] = test system: Quadruplex DNA; test: Stabilization of AR G-quadruplex oligonucleotide in human 22Rv1 cells assessed as reduction in AR-VS protein level at IC50 after 48 hrs by Western immunoblot assay; format: cell-based
[20] = test system: Quadruplex DNA; test: Stabilization of AR G-quadruplex oligonucleotide in human 22Rv1 cells assessed as reduction in AR-FL protein level at IC50 after 48 hrs by Western immunoblot assay; format: cell-based

ΔTm [2] [°C]	RBA [6] [%]	Kd [8] [µM]	ΔTm [9] [°C]	ΔTm [10] [°C]	Structure (SMILES)	IC50 [1] [µM]	IC50 [3] [µM]	IC50 [4] [µM]	IC50 [5] [µM]	IC50 [7] [µM]	Activity [11]	Activity [12]	Activity [13]	Activity [14]	Activity [15]	Activity [16]	Activity [17]	Activity [18]	Activity [19]	Activity [20]
11.3	19	0.0925	19.7	1.9	CN(C)CCCN1C(=O)c2ccc3c4c(c(NCCCCNc5cc6c7c(ccc8c7c5C(=O)N(CCCN(C)C)C8=O)C(=O)N(CCCN(C)C)C6=O)cc(c24)C1=O)C(=O)N(CCCN(C)C)C3=O	3.39	10.1	1.93	2.48	> 10										
3.6	47	0.0383	6	< 0.1	CN(C)CCCN1C(=O)c2ccc3c4c(c5[nH]c(=O)c(=O)[nH]c5c(c24)C1=O)C(=O)N(CCCN(C)C)C3=O	> 10	> 10	10.3	1.37	> 10										
8.3	10	0.182	17	1	CN(C)CCCN1C(=O)c2ccc3c4c(c(NCCCCCCCNc5cc6c7c(ccc8c7c5C(=O)N(CCCN(C)C)C8=O)C(=O)N(CCCN(C)C)C6=O)cc(c24)C1=O)C(=O)N(CCCN(C)C)C3=O	2.19	> 10	6.56	1.89	3.45										
11	43	0.0412	13	5.1	CN(C)CCCNc1cc2c3c(ccc4c3c1C(=O)N(CCCN(C)C)C4=O)C(=O)N(CCCN(C)C)C2=O	3.88	6.32	3.4	0.59	2.43										
4.5	41	0.0439	9.3	< 0.1	CN(C)CCN1C(=O)c2ccc3c4c(c(NCC(=O)Nc5ccc(O)c(CO)c5)cc(c24)C1=O)C(=O)N(CCN(C)C)C3=O	> 10	> 10	3.04	1.44	3.69										
0.1			0.4	< 0.1	CN1CCN(c2cc3c4c(c(NCCO)cc5c4c2C(=O)N(CCO)C5=O)C(=O)N(CCO)C3=O)CC1	> 10	> 10	> 10	7.07	7.67	inactive	Tde	inactive	inactive	inactive	inactive	Tde	inactive		
5.6	84	0.0214	9	< 0.1	CN(C)CCN1C(=O)c2ccc3c4c(c(C#Cc5ccc(CN(C)C)c(O)c5)cc(c24)C1=O)C(=O)N(CCN(C)C)C3=O	0.55	0.34	0.59	0.13	0.97										
7.2	52	0.0342	10	< 0.1	CN(C)CCN1C(=O)c2ccc3c4c(c(NCCc5ccc(O)c(CN(C)C)c5)cc(c24)C1=O)C(=O)N(CCN(C)C)C3=O	0.3	0.32	0.39	0.35	0.1									Active	Active

— ChEMBL document CHEMBL4411261, “Down-Regulation of the Androgen Receptor by G-Quadruplex Ligands Sensitizes Castration-Resistant Prostate Cancer Cells to Enzalutamide” (J Med Chem, 2018)
